Measurements from ChEMBL document CHEMBL1124776, “Studies on hindered phenols and analogues. 2. 1,3-Benzoxathioles having SRS-A inhibiting activity” (J Med Chem, 1990).
Converted amounts (≈) assume the structure as drawn.

Assays:
Cavia porcellus = species on record: Cavia porcellus; assay: Evaluated for inhibition of the formation and release of SRS-A in isolated guinea pig ileum; type: functional
Summary of the method: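 Guinea pig (Hartley, male) lung slices from sensitized animals were preincubated with compound for 15 min, then challenged with albumin antigen. SRS-A formed and released was bioassayed by superfusion over isolated guinea pig ileum. IC50 (μM) came from a least-squares regression of percent inhibition against dose, with 95% confidence limits by Fieller's equation.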

Rattus norvegicus = species on record: Rattus norvegicus; assay: LPO-lowering activity was estimated by the IC50 value of compound in rat liver microsomal lipid peroxidation; type: functional
Summary of the method: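 Rat liver microsomes were reacted with compound plus cysteine (500 μM) and ferrous sulfate (5 μM), following the ferrous sulfate/cysteine method. Lipid peroxide was measured by the thiobarbituric acid method. IC50 (μg/mL) is the concentration giving 50% inhibition of lipid peroxide formation.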

[1] = system: superoxide radical (cell-free, no organism); assay: The concentration of compound required to inhibit generation of superoxide by 50 percent electrochemically
[2] = Rattus norvegicus, Liver, read-out: IC50

| IC50 (Cavia porcellus) [µM] | IC50 (Rattus norvegicus; [2]) [µg/mL] | IC50 (Rattus norvegicus) [µg/mL] | Compound | Q1/2 [1] [mM] |
| --- | --- | --- | --- | --- |
| 4.5 | < 0.1 |  | CCC1Oc2c(C)c(C)c(O)c(C)c2S1 (stereo unspecified) | 1.3 |
| 2.1 | < 0.1 |  | Cc1c(C)c2c(c(C)c1O)SC(C)O2 (stereo unspecified) | 1.6 |
|  | > 1 |  | CCCCCCCCCCCCCCCCCCCC1Oc2c(C)c(C)c(O)c(C)c2S1 (stereo unspecified) | 1.8 |
| > 37.2 | > 1 |  | Cc1c(C)c2c(c(C)c1O)SC(CCC(=O)O)O2 (stereo unspecified) | 1.8 |
| 1.5 | 0.1 (≈ 0.393 µM) |  | Cc1c(C)c2c(c(C)c1O)SC(CCCO)O2 (stereo unspecified) | 2.2 |
| 11.2 | 0.1 (≈ 0.446 µM) |  | CC1Oc2cc(C(C)(C)C)c(O)cc2S1 (stereo unspecified) |  |
| 11.9 | < 0.1 |  | CCCCC1Oc2c(C)c(C)c(O)c(C)c2S1 (stereo unspecified) | 1.6 |
|  | < 0.1 |  | Cc1c(C)c2c(c(C)c1O)CCC(C)(C)O2 [APC-100] | 2.4 |
|  | 0.3 (≈ 1.27 µM) |  | Cc1c(C)c2c(c(C)c1O)CCC(C)(CO)O2 (stereo unspecified) | 2 |

The next lines start with the compound.

| Compound | IC50 (Cavia porcellus) [µM] | IC50 (Rattus norvegicus; [2]) [µg/mL] | IC50 (Rattus norvegicus) [µg/mL] | Q1/2 [1] [mM] |
| --- | --- | --- | --- | --- |
| Cc1c(C)c2c(c(C)c1O)SC(c1ccccc1)O2 (stereo unspecified) | 6.6 | < 0.1 |  | 2.4 |
| VITAMIN E [listing 1 of 2 here] |  |  |  | 4.4 |
| VITAMIN E [listing 2 of 2 here] |  |  | > 1 |  |
| CCCCCCCC1Oc2c(C)c(C)c(O)c(C)c2S1 (stereo unspecified) | > 33.9 | < 0.1 |  | 1.4 |
| CCCCCCC1Oc2c(C)c(C)c(O)c(C)c2S1 (stereo unspecified) | > 35.6 | 0.1 (≈ 0.357 µM) |  | 1.6 |
| Oc1ccc2c(c1)SCO2 | > 64.8 | > 1 |  | 6.2 |
| Cc1cc(C(C)(C)C)c(O)c(C(C)(C)C)c1 [BUTYLATED HYDROXYTOLUENE] |  |  |  | 0.45 |
| NC1=NN(c2cccc(C(F)(F)F)c2)CC1 [BW-755C] | 136 |  |  |  |
| Cc1c(C)c2c(c(C)c1O)SCO2 | 2.4 | < 0.1 |  | 1.3 |
| CC(C)(C)c1cc(/C=C2\CCOC2=O)cc(C(C)(C)C)c1O | 147 |  |  |  |
| CCCC1Oc2c(C)c(C)c(O)c(C)c2S1 (stereo unspecified) | 3.8 | < 0.1 |  | 1.4 |
| Cc1c(C)c2c(c(C)c1O)SC(CCC(N)=O)O2 (stereo unspecified) | 3.1 | 0.3 (≈ 1.12 µM) |  | 2.3 |
| Cc1c(C)c2c(c(C)c1O)CCC(C)(C(=O)O)O2 (stereo unspecified) [TROLOX] |  | > 1 |  | 1.9 |
